pIC50: −log10 of the molar value. In brackets after ≈: the same amount, converted by molar mass.
Key:
Klebsiella pneumoniae = assay: Antibacterial activity against Klebsiella pneumoniae ATCC 27736 by broth microdilution method; type: functional
[1] = target: DNA gyrase subunit A (Escherichia coli K-12) (UniProt P0AES4); assay: Inhibition of Escherichia coli K-12 DNA gyrase A expressed in Escherichia coli DC2 assessed as compound concentration required for => 4-fold induction of luxCDABE operon by reported gene assay
Summary of the method: (§1)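 E. coli DC2 carrying a gyrA or sulA promoter–luxCDABE (Photorhabdus) fusion plasmid. Grown overnight at 37°C in LB with 2 μg/ml tetracycline, then diluted 1:100 in LB without tetracycline and precultured 1.5 h at 37°C. Compounds were added from DMSO stocks to 1% final DMSO and incubated 5 h at 37°C. Bioluminescence was divided by A595, and induction factor is the treated/untreated ratio. The value is the lowest test concentration giving ≥4-fold induction.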

[2] = target: T1, Cell division inhibitor SulA (Escherichia coli K-12) (UniProt P0AFZ5); assay: Inhibition of Escherichia coli K-12 DNA sulA expressed in Escherichia coli DC2 assessed as compound concentration required for => 4-fold induction of luxCDABE operon by reported gene assay; summary of the method: as §1
T1 sequence (whole entry): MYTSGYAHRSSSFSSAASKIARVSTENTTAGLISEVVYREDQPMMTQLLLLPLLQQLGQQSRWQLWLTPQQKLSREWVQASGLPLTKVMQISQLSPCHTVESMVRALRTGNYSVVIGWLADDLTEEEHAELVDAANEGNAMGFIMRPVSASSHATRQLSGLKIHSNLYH

Escherichia coli [3] = assay: Antibacterial activity against Escherichia coli ATCC 25922 by broth microdilution method; type: functional
Escherichia coli [4] = assay: Antibacterial activity against Escherichia coli DC2 by broth microdilution method; type: functional
Staphylococcus aureus [5] = assay: Antibacterial activity against Staphylococcus aureus 80CR5 by broth microdilution method; type: functional
Pseudomonas aeruginosa [6] = assay: Antibacterial activity against Pseudomonas aeruginosa K799/61 by broth microdilution method; type: functional
Enterococcus faecalis = assay: Antibacterial activity against Enterococcus faecalis ATCC 29212 by broth microdilution method; type: functional
Streptococcus pneumoniae [7] = assay: Antibacterial activity against Streptococcus pneumoniae ATCC 49619 by broth microdilution method; type: functional
Staphylococcus aureus [8] = assay: Antibacterial activity against Staphylococcus aureus ATCC 43300 by broth microdilution method; type: functional
Streptococcus pneumoniae [9] = assay: Antibacterial activity against Streptococcus pneumoniae TUPELO by broth microdilution method; type: functional
DNA gyrase subunit B = DNA gyrase subunit B (Escherichia coli, UniProt P0AES6); assay: Inhibition of Escherichia coli JM109 DNA gyrase subunit B assessed as ATP hydrolysis by ATPase assay
Pseudomonas aeruginosa [10] = assay: Antibacterial activity against Pseudomonas aeruginosa ATCC 27853 by broth microdilution method; type: functional
Enterococcus faecium = assay: Antibacterial activity against Enterococcus faecium ATCC 19434 by broth microdilution method; type: functional
Staphylococcus aureus [11] = assay: Antibacterial activity against Staphylococcus aureus ATCC 29213 by broth microdilution method; type: functional
Escherichia coli [12] = assay: Antibacterial activity against Escherichia coli UB1005 by broth microdilution method; type: functional
Pseudomonas aeruginosa [13] = assay: Antibacterial activity against Pseudomonas aeruginosa K799/WT by broth microdilution method; type: functional
[14] = target: DNA gyrase (Escherichia coli); assay: Inhibition of Escherichia coli JM109 DNA gyrase assessed as DNA triple helix formation by supercoiling assay
Streptococcus pneumoniae [15] = assay: Antibacterial activity against Streptococcus pneumoniae SL336-T by broth microdilution method; type: functional

MIC (Klebsiella pneumoniae): > 32 mg/L
Activity [1]: 1.6 µM
Activity [2]: 3.1 µM
MIC (Escherichia coli [3]): > 32 mg/L
MIC (Escherichia coli [4]): 8 mg/L (≈ 12.3 µM)
MIC (Staphylococcus aureus [5]): 16 mg/L (≈ 24.7 µM)
MIC (Pseudomonas aeruginosa [6]): 0.5 mg/L (≈ 0.771 µM)
MIC (Enterococcus faecalis): 8 mg/L (≈ 12.3 µM)
MIC (Streptococcus pneumoniae [7]): 1 mg/L (≈ 1.54 µM)
MIC (Staphylococcus aureus [8]): ≤ 0.06 mg/L
MIC (Streptococcus pneumoniae [9]): 2 mg/L (≈ 3.08 µM)
pIC50 (DNA gyrase subunit B): 6.94
MIC (Pseudomonas aeruginosa [10]): > 32 mg/L
MIC (Enterococcus faecium): > 32 mg/L
MIC (Staphylococcus aureus [11]): ≤ 0.06 mg/L
MIC (Escherichia coli [12]): > 32 mg/L
MIC (Pseudomonas aeruginosa [13]): > 32 mg/L
pIC50 [14]: 7.47
MIC (Streptococcus pneumoniae [15]): 2 mg/L (≈ 3.08 µM)
SMILES: C=CCc1cc(C(=O)Nc2c(O)c3ccc(O[C@@H]4OC(C)(C)[C@H](OC)[C@@H](OC(=O)c5ccc(C)[nH]5)[C@H]4O)c(C)c3oc2=O)ccc1O

Reference: ChEMBL document CHEMBL1275417, “Biological activities of novel gyrase inhibitors of the aminocoumarin class” (Antimicrob Agents Chemother, 2008)
